# Compound activity: PubChem BioAssay, The Scripps Research Institute Molecular Screening Center
# PAFAH1B2 FP inh – PAFAH1B2 enzyme inhibitors, primary screen, biochemical, fluorescence polarization, human | Platelet-activating factor acetylhydrolase IB subunit alpha2 (Homo sapiens), P68402 | recombinant PAFAH1B2, FP-rhodamine activity probe | inhibition, % at 3.39 µM | 1.2% of 340,000 active;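 active means inhibition above the mean of all tested compounds plus 3 SD, cut at about 24% in these data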;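 further: 0% = enzyme with DMSO and 100% = wells lacking PAFAH1B2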
# Target sequence (P68402 whole entry, looked up): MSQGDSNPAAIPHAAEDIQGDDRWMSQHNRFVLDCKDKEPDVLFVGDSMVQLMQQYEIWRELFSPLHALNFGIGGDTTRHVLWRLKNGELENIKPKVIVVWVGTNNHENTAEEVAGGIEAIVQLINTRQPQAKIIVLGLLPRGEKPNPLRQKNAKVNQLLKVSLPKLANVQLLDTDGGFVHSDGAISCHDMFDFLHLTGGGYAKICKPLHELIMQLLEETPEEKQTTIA
# PAFAH1B3 FP inh – PAFAH1B3 enzyme inhibitors, primary screen, biochemical, fluorescence polarization, human; Platelet-activating factor acetylhydrolase IB subunit alpha1 (Homo sapiens), Q15102; recombinant PAFAH1B3, FP-rhodamine probe; inhibition, % at 3.39 µM; AID 492972, 2010; 0.28% of 340,000 active;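 active means inhibition above the screen-wide average of all tested compounds plus 3 SD, cut at about 25% in these data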;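 further: 0% = enzyme with DMSO only and 100% = wells lacking PAFAH1B3 protein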
# Target sequence (Q15102 whole entry, looked up): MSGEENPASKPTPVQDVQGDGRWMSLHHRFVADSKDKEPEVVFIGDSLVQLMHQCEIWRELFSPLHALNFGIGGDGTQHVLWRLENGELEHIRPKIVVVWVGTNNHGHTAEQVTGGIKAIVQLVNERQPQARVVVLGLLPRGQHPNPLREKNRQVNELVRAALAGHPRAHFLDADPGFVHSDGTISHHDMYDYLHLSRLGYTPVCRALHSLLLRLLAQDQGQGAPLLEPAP
# ARFGAP1 inhibitor – inhibitors of rat ARFGAP1 GAP activity, primary screen, biochemical, fluorescence polarization, GDP tracer; ADP-ribosylation factor GTPase-activating protein 1 (Rattus norvegicus), Q62848; inhibition, % at 16.5 µM; Arfgap1-stimulated ARF1 GTP hydrolysis, GDP FP detection; 0.26% of 360,000 active;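 active means inhibition above a per-plate limit, mean inhibition of low control wells plus 3 SD, cut at about 25% in these data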;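 further: 0% = DMSO wells with enzyme and 100% = wells lacking Arfgap1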
#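 Assay system: purified rat His6-Arfgap1 residues 1-136 (GAP domain); Reagent: human Δ17 ARF1 bound to GTP; Dosing: 16.5 µM single point, 1.26% DMSO; Times: GTP hydrolysis reaction 2 h at 25 °C; Signal: FP, GDP Alexa 633 tracer displaced from anti-GDP antibody, 620/688 nm; Measure: % inhibition from polarization.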
# PAFAH2 inh – PAFAH2 enzyme inhibitors, primary screen, biochemical, fluorescence polarization, human | inhibition, % at 3.39 µM | Platelet-activating factor acetylhydrolase 2, cytoplasmic (Homo sapiens), Q99487 | 0.99% of 340,000 active | recombinant PAFAH2, FP-rhodamine activity probe | AID 492956, 2010;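 active means inhibition above the mean over all tested compounds plus 3 SD, cut at about 30% in these data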;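 further: inhibitors block probe labeling of enzyme so polarization drops; 0% = enzyme with DMSO and 100% = wells lacking PAFAH2 protein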
# ASAP1 GAP inh – inhibitors of human ASAP1 ArfGAP activity, primary screen, biochemical, fluorescence polarization. ASAP1-stimulated ARF1 GTP hydrolysis, GDP FP detection. inhibition, % at 16.5 µM. 0.19% of 360,000 active; in the data active means inhibition above about 25%;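 further: 0% = vehicle with enzyme and substrate and 100% = no enzyme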
# pPAFAH FP inh – pPAFAH enzyme inhibitors, primary screen, biochemical, fluorescence polarization, human. Platelet-activating factor acetylhydrolase (Homo sapiens), Q13093. recombinant pPAFAH, FP-rhodamine probe fluorescence polarization. inhibition, % at 3.39 µM. 1.5% of 330,000 active. AID 463082, 2010;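 active means inhibition above the mean inhibition across the screen plus 3 SD, cut at about 25% in these data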;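 further: inhibitors block binding of the rhodamine activity-based probe so polarization drops; 0% = enzyme with DMSO and 100% = wells lacking pPAFAH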
# An asterisk follows results filed as active; x = no result shown. Shown are actives, neighbours in structure and some others; about 2.7% of the full set was active somewhere.
SMILES,PAFAH1B2 FP inh,PAFAH1B3 FP inh,ARFGAP1 inhibitor,PAFAH2 inh,ASAP1 GAP inh,pPAFAH FP inh
O=C(COc1ccccc1Cc1ccccc1)Nc1cccc(S(=O)(=O)N2CCOCC2)c1,-2.4,-7.3,-0.9,-8.7,2.1,4.9
COc1ccccc1C(=O)NNC(=O)c1ccc(NS(=O)(=O)c2cccs2)cc1,2.9,8.5,17.3,-9.2,-0.1,11.9
O=C(COC(=O)CCOc1ccccc1)Nc1ncc(Cl)cc1Cl,1.7,7.6,-5.0,15.9,-24.2,20.3
CCN1C(=O)N(C)C2(c3ccccc3)N(C)C(=O)N(C)C12c1ccccc1 (stereo not given),38.4*,1.6,-2.5,5.2,1.2,-2.7
O=C(O)c1cc([N+](=O)[O-])ccc1NCCCc1ccccc1,50.5*,3.0,6.2,13.8,-4.8,26.6*
O=C(O)C1=C[C@H](c2ccc(C(F)(F)F)cc2)C[C@H](OCc2ccc(CO)cc2)O1,40.0*,2.8,-0.7,6.2,-0.3,1.7
CO[C@H]1C=CO[C@@]2(C)Oc3c(C)c(O)c4c(O)c(c(C=NN5CCN(C)CC5)c(O)c4c3C2=O)NC(=O)C(C)=CC=C[C@H](C)[C@H](O)[C@@H](C)[C@@H](O)[C@@H](C)[C@H](OC(C)=O)[C@@H]1C,2.8,19.3,14.2,9.9,-0.9,30.5*
COCc1cc(N2CCN(C(=O)OC(C)(C)C)C[C@@H]2C)ccc1N1CC[C@@H](O)C1,x,x,-4.6,x,9.8,x
Cc1nn(Cc2ccc(Cl)cc2)c(C)c1NC(=O)CCCn1nc([N+](=O)[O-])c(Cl)c1C,-1.8,-6.1,2.9,1.0,1.4,2.4
N#Cc1c(NC(=O)CSc2ncccn2)oc(-c2ccccc2)c1-c1ccccc1,12.2,6.0,7.6,0.6,-3.7,31.9*
Cc1ccc(NS(=O)(=O)c2ccc3c(c2)C(=O)c2ccccc2C3=O)c(C)c1,2.4,12.1,11.9,10.7,0.5,32.0*
COc1ccccc1NC(=O)COC(=O)c1ccc(S(=O)(=O)NCc2ccco2)cc1,-4.7,-0.3,-14.6,1.1,0.1,21.7
Cc1cc(-c2csc(NC(=O)c3ccc(=O)[nH]c3)n2)c(C)n1Cc1ccccc1,7.3,8.6,1.9,-14.2,12.8,31.3*
CC1CCN(S(=O)(=O)c2ccc3ncn(CC(=O)N4CCN(C)CC4)c(=O)c3c2)CC1,9.8,4.7,4.8,1.1,9.5,1.6
O=C(COc1ccc(Cl)cc1)NNC(=O)C(=O)N1CCCCC1,31.2*,0.4,-2.4,0.8,-0.6,5.3
COc1ccc(NC(=O)C(=O)NCC2CCCN2S(=O)(=O)c2cc(C)ccc2C)cc1 (stereo not given),-0.1,-2.1,15.0,-0.1,-7.6,5.8
O=C(COC(=O)c1ccccn1)NC1CCCCC1,-1.2,4.7,-9.0,6.8,9.2,6.4
O=C(N[C@@H](Cc1cccnc1)C(=O)N1CCC[C@H]1C(=O)NCCc1ccccc1Cl)c1ccc(Cl)c(Cl)c1,x,x,3.1,x,2.4,x
CCOC(=O)C1=CCN(S(=O)(=O)c2cccc(Cl)c2)C1c1ccc(Cl)cc1 (stereo not given),x,x,-3.5,x,7.1,x
O=C(CN1C(=O)S/C(=C\c2cc(Cl)c(O)c(Cl)c2)C1=O)Nc1ccccc1,1.4,15.0,-9.3,11.9,12.5,25.5*
c1ccc2cc(-c3cc4ccccn4c3)ccc2c1,5.2,9.2,-24.1,14.7,-8.4,27.8*
CC(NC(=O)c1ccccc1Br)C1CC2CCC1C2 (stereo not given),x,x,3.0,x,5.2,3.0
CC1(C)OC(=O)C2=C(CC(CCc3ccccc3)OC2c2ccc(F)cc2)O1 (stereo not given),x,x,4.0,x,9.0,x
Cc1ccccc1NS(=O)(=O)c1ccc(OCCNS(C)(=O)=O)cc1,-5.9,0.6,0.1,0.3,8.8,31.9*
